ChEMBL document CHEMBL4400518, “Synthesis, antimicrobial and cytotoxic activities, and molecular docking studies of N-arylsulfonylindoles containing an aminoguanidine, a semicarbazide, and a thiosemicarbazide moiety” (Eur J Med Chem, 2019)
Values after ≈ are worked out from the molar mass of the structure shown.

Assays:
HEK-293T = experiment: Cytotoxicity against HEK293T cells measured after 48 hrs by CCK8 assay; format: cell-based; settings: Homo sapiens
How it was run: (§1)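 Cells kept in DMEM with 10% FBS and penicillin-streptomycin at 37 °C, 5% CO2. About 1×10^4 cells per well attached for 24 h, then exposed for 48 h to 0.3, 1, 3, 10, 30 and 100 µmol/L of compound, in triplicate wells. CCK-8 added for 3 h, OD read at 450 nm. IC50 is the concentration inhibiting growth by 50%.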

Enterococcus faecalis = experiment: Antibacterial activity against Enterococcus faecalis CMCC 29212 measured after 24 hrs by ELISA; format: functional; settings: CMCC 29212, 24 h
How it was run: (§2)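 Broth microdilution MIC. Mid-log bacteria in MHB or TSB diluted 1000-fold, inoculated at 10^5 CFU/mL. Compounds added from DMSO stocks; final DMSO at most 0.05%. Incubation 24 h at 37 °C. Growth read as absorbance at 630 nm. MIC taken as the lowest concentration giving complete growth inhibition. Three independent experiments.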

SGC-7901 = experiment: Cytotoxicity against human SGC7901 cells measured after 48 hrs by CCK8 assay; format: functional, cell-based; settings: SGC-7901, 48 h; how it was run: as §1
Pseudomonas aeruginosa [1] = experiment: Antibacterial activity against Pseudomonas aeruginosa CMCC 27853 measured after 24 hrs by ELISA; format: functional; settings: CMCC 27853, 24 h; how it was run: as §2
[2] = Selectivity index, ratio of IC50 for HEK293T cells to MIC for Bacillus subtilis CMCC 63501; format: toxicity; settings: human, read-out: Selectivity Index
Escherichia coli [3] = experiment: Antibacterial activity against Escherichia coli CMCC 44568 measured after 24 hrs by ELISA; format: functional; settings: CMCC 44568, 24 h; how it was run: as §2
Streptococcus pneumoniae = experiment: Antibacterial activity against Streptococcus pneumoniae CMCC 31968 measured after 24 hrs by ELISA; format: functional; settings: CMCC 31968, 24 h
[4] = Selectivity index, ratio of IC50 for HEK293T cells to MIC for Pseudomonas aeruginosa CMCC 10104; format: toxicity; settings: human, read-out: Selectivity Index
Streptococcus pyogenes = experiment: Antibacterial activity against Streptococcus pyogenes CMCC 32067 measured after 24 hrs by ELISA; format: functional; settings: CMCC 32067, 24 h; how it was run: as §2
[5] = Selectivity index, ratio of IC50 for HEK293T cells to MIC for Streptococcus pneumoniae CMCC 31968; format: toxicity; settings: human, read-out: Selectivity Index
Pseudomonas aeruginosa [6] = experiment: Antibacterial activity against Pseudomonas aeruginosa CMCC 10104 measured after 24 hrs by ELISA; format: functional; settings: CMCC 10104, 24 h; how it was run: as §2
Staphylococcus aureus [7] = experiment: Antibacterial activity against methicillin-resistant Staphylococcus aureus ATCC 43300 measured after 24 hrs by ELISA; format: functional; settings: ATCC 43300, 24 h
How it was run: (§3)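 Broth serial dilution MIC. Mid-log bacteria in Mueller-Hinton or Tryptone Soya broth, diluted 1000-fold and inoculated at 10^5 CFU/mL. Compounds from DMSO stock, final DMSO ≤0.05%. Incubated 24 h at 37 °C; growth read as absorbance at 630 nm. MIC is the lowest concentration giving complete growth inhibition. Three independent experiments.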

[8] = Selectivity index, ratio of IC50 for HEK293T cells to MIC for multidrug-resistant Escherichia coli ATCC BAA-196; format: toxicity; settings: human, read-out: Selectivity Index
[9] = Cytotoxicity against human A590 cells measured after 48 hrs by CCK8 assay; format: functional, cell-based; how it was run: as §1
[10] = Selectivity index, ratio of IC50 for HEK293T cells to MIC for Escherichia coli CMCC 25922; format: toxicity; settings: human, read-out: Selectivity Index
Pseudomonas aeruginosa [11] = experiment: Antibacterial activity against multidrug-resistant Pseudomonas aeruginosa ATCC BAA-2111 measured after 24 hrs by ELISA; format: functional; settings: ATCC BAA-2111, 24 h; how it was run: as §3
[12] = Selectivity index, ratio of IC50 for HEK293T cells to MIC for Escherichia coli CMCC 44568; format: toxicity; settings: human, read-out: Selectivity Index
[13] = Selectivity index, ratio of IC50 for HEK293T cells to MIC for Staphylococcus aureus CMCC(B) 26003; format: toxicity; settings: human, read-out: Selectivity Index
[14] = Selectivity index, ratio of IC50 for HEK293T cells to MIC for Pseudomonas aeruginosa CMCC 27853; format: toxicity; settings: human, read-out: Selectivity Index
Escherichia coli [15] = experiment: Antibacterial activity against multidrug-resistant Escherichia coli ATCC BAA-196 measured after 24 hrs by ELISA; format: functional; settings: ATCC BAA-196, 24 h; how it was run: as §3
[16] = Selectivity index, ratio of IC50 for HEK293T cells to MIC for Enterococcus faecalis CMCC 29212; format: toxicity; settings: human, read-out: Selectivity Index
[17] = Selectivity index, ratio of IC50 for HEK293T cells to MIC for multidrug-resistant Pseudomonas aeruginosa ATCC BAA-2111; format: toxicity; settings: human, read-out: Selectivity Index
Bacillus subtilis = experiment: Antibacterial activity against Bacillus subtilis CMCC 63501 measured after 24 hrs by ELISA; format: functional; settings: CMCC 63501, 24 h; how it was run: as §2
[18] = Selectivity index, ratio of IC50 for HEK293T cells to MIC for methicillin-resistant Staphylococcus aureus ATCC 43300; format: toxicity; settings: human, read-out: Selectivity Index
Staphylococcus aureus [19] = experiment: Antibacterial activity against Staphylococcus aureus CMCC 25923 measured after 24 hrs by ELISA; format: functional; settings: CMCC 25923, 24 h; how it was run: as §2
Staphylococcus aureus [20] = experiment: Antibacterial activity against Staphylococcus aureus CMCC(B) 26003 measured after 24 hrs by ELISA; format: functional; settings: CMCC(B) 26003, 24 h; how it was run: as §2
Staphylococcus aureus [21] = experiment: Antibacterial activity against methicillin-resistant Staphylococcus aureus ATCC 33591 measured after 24 hrs by ELISA; format: functional; settings: ATCC 33591, 24 h; how it was run: as §3
[22] = Selectivity index, ratio of IC50 for HEK293T cells to MIC for methicillin-resistant Staphylococcus aureus ATCC 33591; format: toxicity; settings: human, read-out: Selectivity Index
[23] = Selectivity index, ratio of IC50 for HEK293T cells to MIC for Staphylococcus aureus CMCC 25923; format: toxicity; settings: human, read-out: Selectivity Index
Escherichia coli [24] = experiment: Antibacterial activity against Escherichia coli CMCC 25922 measured after 24 hrs by ELISA; format: functional; settings: CMCC 25922, 24 h; how it was run: as §2
[25] = Selectivity index, ratio of IC50 for HEK293T cells to MIC for Streptococcus pyogenes CMCC 32067; format: toxicity; settings: human, read-out: Selectivity Index

SMILES | IC50 (HEK-293T) | MIC (Enterococcus faecalis) | IC50 (SGC-7901) | MIC (Pseudomonas aeruginosa [1]) | selectivity ratio [2] | MIC (Escherichia coli [3]) | MIC (Streptococcus pneumoniae) | selectivity ratio [4] | MIC (Streptococcus pyogenes) | selectivity ratio [5] | MIC (Pseudomonas aeruginosa [6]) | MIC (Staphylococcus aureus [7]) | selectivity ratio [8] | IC50 [9] | selectivity ratio [10] | MIC (Pseudomonas aeruginosa [11]) | selectivity ratio [12] | selectivity ratio [13] | selectivity ratio [14] | MIC (Escherichia coli [15]) | further results
C/C(=N/NC(=N)N)c1cn(S(=O)(=O)c2ccc(C)cc2)c2ccccc12 | 53 µM | 43.4 µM (≈ 16 µg/mL) | 2.38 µM | 347 µM (≈ 128 µg/mL) | 4.89 | 10.8 µM (≈ 4 µg/mL) | 2.71 µM (≈ 1 µg/mL) | 4.89 | 21.7 µM (≈ 8.01 µg/mL) | 19.6 | 10.8 µM (≈ 4 µg/mL) | 5.42 µM (≈ 2 µg/mL) | 4.89 | 2.68 µM | 2.44 | > 86.7 µM | 4.89 | 4.89 | 0.15 | 10.8 µM (≈ 4 µg/mL) | selectivity ratio [16]: 1.22; selectivity ratio [17]: < 0.61; MIC (Bacillus subtilis): 10.8 µM (≈ 4 µg/mL); selectivity ratio [18]: 9.78; MIC (Staphylococcus aureus [19]): 5.42 µM (≈ 2 µg/mL); MIC (Staphylococcus aureus [20]): 10.8 µM (≈ 4 µg/mL); MIC (Staphylococcus aureus [21]): 5.42 µM (≈ 2 µg/mL); selectivity ratio [22]: 9.78; selectivity ratio [23]: 9.78; MIC (Escherichia coli [24]): 21.7 µM (≈ 8.01 µg/mL); selectivity ratio [25]: 2.44
Cc1ccc(S(=O)(=O)n2cc(/C=N\NC(=N)N)c3ccccc32)cc1 | 86.7 µM | 45.1 µM (≈ 16 µg/mL) | 2.12 µM | 45.1 µM (≈ 16 µg/mL) | 15.4 | 11.3 µM (≈ 4.01 µg/mL) | 2.82 µM (≈ 1 µg/mL) | 7.68 | > 361 µM | 30.7 | 11.3 µM (≈ 4.01 µg/mL) | 2.82 µM (≈ 1 µg/mL) | 7.67 | 12.2 µM | 7.68 | 11.3 µM (≈ 4.01 µg/mL) | 7.68 | 7.68 | 1.92 | 11.3 µM (≈ 4.01 µg/mL) | selectivity ratio [16]: 1.92; selectivity ratio [17]: 7.67; MIC (Bacillus subtilis): 5.64 µM (≈ 2 µg/mL); selectivity ratio [18]: 30.7; MIC (Staphylococcus aureus [19]): 11.3 µM (≈ 4.01 µg/mL); MIC (Staphylococcus aureus [20]): 11.3 µM (≈ 4.01 µg/mL); MIC (Staphylococcus aureus [21]): 5.63 µM (≈ 2 µg/mL); selectivity ratio [22]: 15.4; selectivity ratio [23]: 7.68; MIC (Escherichia coli [24]): 11.3 µM (≈ 4.01 µg/mL); selectivity ratio [25]: < 0.24
N=C(N)N/N=C\c1cn(S(=O)(=O)c2ccccc2)c2ccc(Br)cc12 | 71.6 µM | 19.1 µM (≈ 8.02 µg/mL) | 3.06 µM | > 305 µM | 15 | 1.19 µM (≈ 0.5 µg/mL) | > 305 µM | 7.5 | 305 µM (≈ 128 µg/mL) | < 0.23 | 9.55 µM (≈ 4.01 µg/mL) | 2.39 µM (≈ 1 µg/mL) | 30 | 14.7 µM | 7.5 | > 76.4 µM | 60.2 | 0.47 | < 0.23 | 2.39 µM (≈ 1 µg/mL) | selectivity ratio [16]: 3.75; selectivity ratio [17]: < 0.94; MIC (Bacillus subtilis): 4.77 µM (≈ 2 µg/mL); selectivity ratio [18]: 30; MIC (Staphylococcus aureus [19]): 2.37 µM (≈ 0.996 µg/mL); MIC (Staphylococcus aureus [20]): 153 µM (≈ 64.2 µg/mL); MIC (Staphylococcus aureus [21]): 2.39 µM (≈ 1 µg/mL); selectivity ratio [22]: 30; selectivity ratio [23]: 30.2; MIC (Escherichia coli [24]): 9.55 µM (≈ 4.01 µg/mL); selectivity ratio [25]: 0.23
CC/C(=N/NC(=N)N)c1cn(S(=O)(=O)c2ccc(C)cc2)c2ccc(Br)cc12 | 57.6 µM | 4.34 µM (≈ 2.01 µg/mL) | 3.92 µM | > 278 µM | 26.6 | 4.34 µM (≈ 2.01 µg/mL) | 1.08 µM (≈ 0.499 µg/mL) | < 0.21 | 139 µM (≈ 64.2 µg/mL) | 53.4 | > 278 µM | 2.17 µM (≈ 1 µg/mL) | 6.64 | 2.33 µM | 1.66 | > 69.4 µM | 13.3 | 13.3 | < 0.21 | 8.68 µM (≈ 4.01 µg/mL) | selectivity ratio [16]: 13.3; selectivity ratio [17]: < 0.83; MIC (Bacillus subtilis): 2.17 µM (≈ 1 µg/mL); selectivity ratio [18]: 26.6; MIC (Staphylococcus aureus [19]): 2.17 µM (≈ 1 µg/mL); MIC (Staphylococcus aureus [20]): 4.34 µM (≈ 2.01 µg/mL); MIC (Staphylococcus aureus [21]): 2.17 µM (≈ 1 µg/mL); selectivity ratio [22]: 26.6; selectivity ratio [23]: 13.3; MIC (Escherichia coli [24]): 34.7 µM (≈ 16 µg/mL); selectivity ratio [25]: 0.42
Cc1ccc(S(=O)(=O)n2cc(/C=N\NC(=N)N)c3cc(Br)ccc32)cc1 | 73.5 µM | 9.24 µM (≈ 4.01 µg/mL) | 4 µM | > 296 µM | 31.8 | 2.31 µM (≈ 1 µg/mL) | > 296 µM | < 0.25 | > 296 µM | < 0.25 | > 296 µM | 1.15 µM (≈ 0.499 µg/mL) | 63.9 | 15.1 µM | 7.95 | > 73.9 µM | 31.8 | 31.8 | < 0.25 | 1.15 µM (≈ 0.499 µg/mL) | selectivity ratio [16]: 7.95; selectivity ratio [17]: < 0.99; MIC (Bacillus subtilis): 2.31 µM (≈ 1 µg/mL); selectivity ratio [18]: 63.9; MIC (Staphylococcus aureus [19]): 2.31 µM (≈ 1 µg/mL); MIC (Staphylococcus aureus [20]): 2.31 µM (≈ 1 µg/mL); MIC (Staphylococcus aureus [21]): 1.15 µM (≈ 0.499 µg/mL); selectivity ratio [22]: 63.9; selectivity ratio [23]: 31.8; MIC (Escherichia coli [24]): 9.24 µM (≈ 4.01 µg/mL); selectivity ratio [25]: < 0.24
